In ChEMBL document CHEMBL5058577, “EUbOPEN Chemogenomics Library 2 (Multiplex)” (2022):

Test system: HEK-293T
Test: Multiplex assay against HEK293T
Format: toxicity, cell-based
Conditions: human
Outline: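 Hoechst33342, BioTracker Green Microtubule Cytoskeleton Dye, MitoTracker Red and Annexin V Alexa Fluor 680 were added to live cells at seeding, and imaging on a CQ1 microscope at 37°C and 5% CO2 followed compound addition. Gating by CellPathfinder machine learning separated cells into Hoechst high-intensity objects or normal cells, then normal cells into healthy, pyknosed or fragmented nuclei, then pyknosed cells into mitotic or apoptotic. Per cents of healthy-nucleus cells are reported for the tubulin, mitochondrial-mass and membrane-permeability phenotypes.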

[1] = 12 h, 1 µM, compound concentration 1 uM, replicate 1
[2] = 12 h, 1 µM, compound concentration 1 uM, replicate 2
[3] = 12 h, 10 µM, compound concentration 10 uM, replicate 1
[4] = 12 h, 10 µM, compound concentration 10 uM, replicate 2
[5] = 24 h, 1 µM, compound concentration 1 uM, replicate 1
[6] = 24 h, 1 µM, compound concentration 1 uM, replicate 2
[7] = 24 h, 10 µM, compound concentration 10 uM, replicate 1
[8] = 24 h, 10 µM, compound concentration 10 uM, replicate 2
[9] = 48 h, 1 µM, compound concentration 1 uM, replicate 1
[10] = 48 h, 1 µM, compound concentration 1 uM, replicate 2
[11] = 48 h, 10 µM, compound concentration 10 uM, replicate 1
[12] = 48 h, 10 µM, compound concentration 10 uM, replicate 2

COc1cc(C(=O)N(CCCc2ccccc2)Cc2ccc(CC(=O)O)cc2)cc(OC)c1C
Population Apoptotic (%) [1]: 45%
Population Fragmented Nuclei (%) [1]: 7%
Population Healthy Nuclei (%) [1]: 82%
Population Hoechst High Intensity Objects (%) [1]: 5%
Population Membrane Permeable-Phenotype (%) [1]: 0%
Population Mitochondria Different-Phenotype (%) [1]: 47%
Population Mitotic Cells (%) [1]: 55%
Population Normal (%) [1]: 94%
Population Pyknosed Nuclei (%) [1]: 10%
Population Tubulin-Different-Phenotype (%) [1]: 31%
Total Cell Count [1]: 395
Population Apoptotic (%) [2]: 44%
Population Fragmented Nuclei (%) [2]: 6%
Population Healthy Nuclei (%) [2]: 84%
Population Hoechst High Intensity Objects (%) [2]: 4%
Population Mitochondria Different-Phenotype (%) [2]: 50%
Population Normal (%) [2]: 95%
Population Pyknosed Nuclei (%) [2]: 9%
Population Tubulin-Different-Phenotype (%) [2]: 19%
Total Cell Count [2]: 410
Population Apoptotic (%) [3]: 30%
Population Fragmented Nuclei (%) [3]: 6%
Population Healthy Nuclei (%) [3]: 77%
Population Hoechst High Intensity Objects (%) [3]: 8%
Population Membrane Permeable-Phenotype (%) [3]: 1%
Population Mitochondria Different-Phenotype (%) [3]: 46%
Population Mitotic Cells (%) [3]: 70%
Population Normal (%) [3]: 91%
Population Pyknosed Nuclei (%) [3]: 15%
Population Tubulin-Different-Phenotype (%) [3]: 52%
Total Cell Count [3]: 431
Population Apoptotic (%) [4]: 47%
Population Fragmented Nuclei (%) [4]: 4%
Population Healthy Nuclei (%) [4]: 82%
Population Hoechst High Intensity Objects (%) [4]: 6%
Population Membrane Permeable-Phenotype (%) [4]: 0%
Population Mitochondria Different-Phenotype (%) [4]: 67%
Population Mitotic Cells (%) [4]: 52%
Population Normal (%) [4]: 93%
Population Pyknosed Nuclei (%) [4]: 13%
Population Tubulin-Different-Phenotype (%) [4]: 44%
Total Cell Count [4]: 438
Population Apoptotic (%) [5]: 32%
Population Fragmented Nuclei (%) [5]: 7%
Population Healthy Nuclei (%) [5]: 78%
Population Hoechst High Intensity Objects (%) [5]: 5%
Population Membrane Permeable-Phenotype (%) [5]: 0%
Population Mitochondria Different-Phenotype (%) [5]: 27%
Population Mitotic Cells (%) [5]: 67%
Population Normal (%) [5]: 94%
Population Pyknosed Nuclei (%) [5]: 14%
Population Tubulin-Different-Phenotype (%) [5]: 15%
Total Cell Count [5]: 483
Population Apoptotic (%) [6]: 48%
Population Healthy Nuclei (%) [6]: 82%
Population Hoechst High Intensity Objects (%) [6]: 3%
Population Mitochondria Different-Phenotype (%) [6]: 26%
Population Mitotic Cells (%) [6]: 51%
Population Normal (%) [6]: 96%
Population Pyknosed Nuclei (%) [6]: 9%
Population Tubulin-Different-Phenotype (%) [6]: 10%
Total Cell Count [6]: 507
Population Apoptotic (%) [7]: 34%
Population Fragmented Nuclei (%) [7]: 7%
Population Healthy Nuclei (%) [7]: 80%
Population Hoechst High Intensity Objects (%) [7]: 7%
Population Membrane Permeable-Phenotype (%) [7]: 0%
Population Mitochondria Different-Phenotype (%) [7]: 39%
Population Mitotic Cells (%) [7]: 65%
Population Normal (%) [7]: 92%
Population Pyknosed Nuclei (%) [7]: 12%
Population Tubulin-Different-Phenotype (%) [7]: 43%
Total Cell Count [7]: 549
Population Apoptotic (%) [8]: 42%
Population Healthy Nuclei (%) [8]: 79%
Population Hoechst High Intensity Objects (%) [8]: 6%
Population Mitochondria Different-Phenotype (%) [8]: 50%
Population Mitotic Cells (%) [8]: 57%
Population Normal (%) [8]: 93%
Population Tubulin-Different-Phenotype (%) [8]: 38%
Total Cell Count [8]: 526
Population Apoptotic (%) [9]: 30%
Population Fragmented Nuclei (%) [9]: 12%
Population Healthy Nuclei (%) [9]: 77%
Population Hoechst High Intensity Objects (%) [9]: 1%
Population Membrane Permeable-Phenotype (%) [9]: 1%
Population Mitochondria Different-Phenotype (%) [9]: 16%
Population Mitotic Cells (%) [9]: 69%
Population Normal (%) [9]: 98%
Population Pyknosed Nuclei (%) [9]: 9%
Population Tubulin-Different-Phenotype (%) [9]: 11%
Total Cell Count [9]: 812
Population Apoptotic (%) [10]: 26%
Population Fragmented Nuclei (%) [10]: 9%
Population Healthy Nuclei (%) [10]: 83%
Population Hoechst High Intensity Objects (%) [10]: 3%
Population Mitochondria Different-Phenotype (%) [10]: 17%
Population Mitotic Cells (%) [10]: 73%
Population Normal (%) [10]: 96%
Population Pyknosed Nuclei (%) [10]: 7%
Population Tubulin-Different-Phenotype (%) [10]: 9%
Total Cell Count [10]: 753
Population Apoptotic (%) [11]: 32%
Population Fragmented Nuclei (%) [11]: 12%
Population Healthy Nuclei (%) [11]: 76%
Population Hoechst High Intensity Objects (%) [11]: 4%
Population Membrane Permeable-Phenotype (%) [11]: 1%
Population Mitochondria Different-Phenotype (%) [11]: 29%
Population Mitotic Cells (%) [11]: 67%
Population Normal (%) [11]: 95%
Population Pyknosed Nuclei (%) [11]: 11%
Population Tubulin-Different-Phenotype (%) [11]: 29%
Total Cell Count [11]: 729
Population Apoptotic (%) [12]: 33%
Population Fragmented Nuclei (%) [12]: 15%
Population Healthy Nuclei (%) [12]: 75%
Population Hoechst High Intensity Objects (%) [12]: 8%
Population Mitochondria Different-Phenotype (%) [12]: 37%
Population Mitotic Cells (%) [12]: 66%
Population Normal (%) [12]: 91%
Population Pyknosed Nuclei (%) [12]: 9%
Population Tubulin-Different-Phenotype (%) [12]: 34%
Total Cell Count [12]: 632
